# What was measured:
# [1] = tested on: white blood cells (WBCs); test: MTT assay on non-transformed white blood cells; type: cell-based, human; details: 48 h treatment with 100 μM
# Method in brief: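 WBCs from a healthy adult volunteer were isolated by HiSep centrifugation at 400 xg for 30 min, followed by repeated RBC lysis and PBS washes. Cells were held at 37 °C under 5% CO2 overnight in 96-well plates. Test compound was applied at 2.5–100 μM for 48 h. After two PBS washes, MTT was added for 4 h at 37 °C; formazan was dissolved in DMSO and absorbance read at 570 nm.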
# [2] = tested on: CEM cells; test: Cell cycle analysis by flow cytometry; type: cell-based; details: IC50 concentration, 24 h
# Method in brief: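 Cells were seeded in 24-well plates overnight, then given fresh medium and exposed to the test compound for 24 h beside an untreated control. After a PBS wash, cells were fixed in ice-cold 70% ethanol on ice for 2 h, then washed again. They were stained with PI for 15 min at 37 °C and analysed by flow cytometry within 30 min, in triplicate.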
# [3] = tested on: CEM cells; test: Apoptosis induction by flow cytometry; type: cell-based; details: IC50 concentration, 24 h
# Method in brief: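 CEM cells seeded in 24-well plates and held overnight at 37 °C under CO2. Medium was then replaced, and cells were exposed to the test compound for 24 h; untreated cells served as the negative control. Cells were washed in PBS, pelleted at 500 xg and 4 °C, resuspended in ice-cold binding buffer, and stained with annexin V-FITC plus PI for 15 min on ice in the dark. Analysed by flow cytometry, in triplicate.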
# [4] = molecular target: T1, GLUT1 (Homo sapiens, UniProt P11166); type: cell-based
# T1 sequence (P11166 1-492): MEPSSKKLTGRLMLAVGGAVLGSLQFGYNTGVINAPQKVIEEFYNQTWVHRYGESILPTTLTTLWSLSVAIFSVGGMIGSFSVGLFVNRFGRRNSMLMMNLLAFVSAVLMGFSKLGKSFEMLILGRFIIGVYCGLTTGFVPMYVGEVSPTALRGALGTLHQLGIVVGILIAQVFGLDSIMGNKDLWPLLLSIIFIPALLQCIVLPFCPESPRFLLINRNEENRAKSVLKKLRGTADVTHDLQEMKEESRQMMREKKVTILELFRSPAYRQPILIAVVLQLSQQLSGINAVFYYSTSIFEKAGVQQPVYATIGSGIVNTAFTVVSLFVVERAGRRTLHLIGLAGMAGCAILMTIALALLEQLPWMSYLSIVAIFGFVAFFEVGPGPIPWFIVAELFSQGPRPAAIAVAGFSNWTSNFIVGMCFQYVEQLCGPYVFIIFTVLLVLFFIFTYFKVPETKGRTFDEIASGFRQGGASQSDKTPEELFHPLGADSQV
# Method in brief: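 VW4000fgy1 hxt0 yeast carrying human GLUT1 were grown at 30 °C: first in SC-uracil/2% maltose for 2–3 days, then 1–2 days in SC-uracil/2% glucose from OD600 ~0.5. Cells were resuspended in PBS pH 7.4 at OD600 ~10 and given 5 mM C14-glucose for 10 min. Uptake was quenched with ice-cold buffer pH 5.5, filtered, and counted. Controls: 1% DMSO and 200 μM phloretin.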
# [5] = tested on: GLUT5; type: cell-based, human
# Method in brief: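 Uses hexose-transporter-null VW4000 yeast expressing human GLUT5, cultured at 30 °C and 180 rpm. Cells were grown one day in YEP/2% maltose with G418, then 1–2 days in YEP/2% fructose starting from OD600 ~0.5. Washed cells in PBS pH 7.4 (OD600 ~10) took up 10 mM C14-fructose for 10 min. Uptake was stopped with ice-cold KPi/LiCl quench buffer pH 5.5, then filtered and scintillation-counted. Controls were 1% DMSO and 100 μM MSNBA. Screening was at 100 μM; three independent measurements.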
# [6] = tested on: K562 cells; test: MTT cytotoxicity assay in K562 cells; type: cell-based; details: read-out: K562- IC50; MTT, 48 h, Mean±SD, n=3
# Method in brief: (§1)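 Cells were grown in suspension in RPMI 1640 with 10% FBS and penicillin/streptomycin/amphotericin B at 37 °C under 5% CO2. They were seeded at ~5×10^3 cells/well, kept overnight, then exposed to test compounds diluted in DMSO for 48 h. Cells were pelleted (300 g, 4 °C, 5 min) and washed twice in phosphate buffer. MTT (5 mg/ml stock) was added for 4 h at 37 °C, formazan dissolved in DMSO, and A570 read. Triplicate; IC50 given as mean±SD.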
# [7] = molecular target: T2, GLUT4 (Homo sapiens, UniProt P14672); type: cell-based
# T2 sequence (P14672 1-509): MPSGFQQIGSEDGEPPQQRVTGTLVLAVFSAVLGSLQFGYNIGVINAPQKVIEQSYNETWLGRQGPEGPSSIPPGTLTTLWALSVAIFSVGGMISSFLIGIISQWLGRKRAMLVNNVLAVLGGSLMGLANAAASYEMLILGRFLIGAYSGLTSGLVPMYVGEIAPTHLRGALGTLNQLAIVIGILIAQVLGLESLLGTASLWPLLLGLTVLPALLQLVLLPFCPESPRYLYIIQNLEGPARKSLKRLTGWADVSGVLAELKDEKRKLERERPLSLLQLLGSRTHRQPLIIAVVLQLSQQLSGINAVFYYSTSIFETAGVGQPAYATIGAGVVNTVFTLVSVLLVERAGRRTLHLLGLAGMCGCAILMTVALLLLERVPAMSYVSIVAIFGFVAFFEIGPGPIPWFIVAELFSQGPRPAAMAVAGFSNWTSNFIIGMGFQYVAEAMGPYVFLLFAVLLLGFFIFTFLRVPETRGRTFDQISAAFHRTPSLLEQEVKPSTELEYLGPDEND
# Method in brief: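 VW4000fgy1erg4 hxt0 yeast expressing human GLUT4 were cultured at 30 °C, first in SC-uracil/1% maltose and then in SC-uracil/0.2% glucose from OD600 ~0.5. Cells in PBS pH 7.4 (OD600 ~10) were fed 5 mM C14-glucose for 10 min. The reaction was quenched in ice-cold buffer pH 5.5, then filtered and scintillation-counted. Vehicle control was 1% DMSO; 200 μM phloretin served as positive control.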
# [8] = tested on: CEM cells; test: MTT cytotoxicity assay in CEM cells; type: cell-based; details: read-out: CEM- IC50, 48 h, Mean±SD, n=3
# Method in brief: as §1
# [9] = primary screen, 100 μM compound
structure (smiles),measurement,setting,value
"O=C(CN1C(=O)SC(=Cc2ccc(Cl)cc2)C1=O)Nc1ccc(Cl)cc1C(F)(F)F [Compound G5, 2-[5-(4-Chlorobenzylidene)-2,4-dioxothiazolidin-3-yl]-N-(4-chloro-2-trifluromethylphenyl) acetamide]",viable WBC cells,[1],More than 66%
same,percentage of cells arrested in G0-G1 phase,[2],52.0%
same,percentage of cells arrested in the G2-M phase,[2],22.1%
same,percentage of cells in early apoptotic phase,[3],1.30%
same,percentage of cells in late apoptotic phase,[3],59.22%
same,percentage of live cells,[3],25.58%
same,percentage of necrotic cell population,[3],13.90%
same,decrease of relative transport activity of GLUT1,[4]; [9],> 50%
same,IC50,"[4]; read-out: GLUT1 IC50, hxt0 yeast cells expressing GLUT1, 5 mM C14-glucose, 10 minutes",5.4 ± 1.3 µM
same,decrease of relative transport activity of GLUT5,[5]; [9],> 50%
same,IC50,"[5]; read-out: GLUT5 IC50, hxt0 yeast cells expressing GLUT5, 10 mM C14-fructose, 10 minutes",34.5 ± 2.4 µM
same,IC50,[6],34.9 ± 1.07 µM
same,decrease of relative transport activity of GLUT4,[7]; [9],> 50%
same,IC50,"[7]; read-out: GLUT4 IC50, hxt0 yeast cells expressing GLUT4, 5 mM C14-glucose, 10 minutes",9.5 ± 2.8 µM
same,IC50,[8],13.5 ± 3.88 µM

# From PMC9398548 (European journal of pharmaceutical sciences : official …, 2020)
